# Data as given in ChEMBL document CHEMBL3243977, “Synthesis and antiestrogenic activity of [3,4-dihydro-2-(4-methoxyphenyl)-1-naphthalenyl][4-[2-(1-pyrrolidinyl)ethoxy]-phenyl]methanone, methanesulfonic acid salt” (J Med Chem, 1979).
# Activity calls are given as the source filed them. No cut-off for these calls is given here.
# How the values were obtained:
# Rattus norvegicus [1] = assay: Postcoital antifertility activity in rat assessed as viable/resorbing fetuses at 1 ug, po qd for 11 days; type: functional, organism-based
# Summary of the method: (§1)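 Female rats, 4–5 per group, given 11 daily oral or subcutaneous doses starting at the first evidence of breeding. They were killed on day 12 and checked for viable or resorbing fetuses. Results are given as animals pregnant out of animals treated.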
# Rattus norvegicus [2] = assay: Postcoital antifertility activity in rat assessed as viable/resorbing fetuses at 1 ug, sc qd for 11 days; type: functional, organism-based; summary of the method: as §1
# Mus musculus [3] = assay: Antiestrogenic activity in immature Cox mouse assessed as reduction of uterine wet weight at 3 ug, sc qd for 3 days in presence of 0.3 ug of estrone; type: functional
# Summary of the method: (§2)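 Immature mice, ten per group, given the agent daily for 3 days by subcutaneous injection or by mouth. The agent went with estrone given subcutaneously (0.3 µg total dose in the table). Subcutaneous doses were in 0.1 mL corn oil, and doses are stated as total dose. Uterine wet weight was taken on day 4 and compared with estrone alone. Reported as mean difference in mg (SE) and % inhibition.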
# Mus musculus [4] = assay: Antiestrogenic activity in immature Cox mouse assessed as reduction of uterine wet weight at 100 ug, po qd for 3 days in presence of 0.3 ug of estrone; type: functional; summary of the method: as §2
# Rattus norvegicus [5] = assay: Postcoital antifertility activity in rat assessed as viable/resorbing fetuses at 0.5 ug, po qd for 11 days; type: functional, organism-based; summary of the method: as §1
# Rattus norvegicus [6] = assay: Antiuterotropic activity in ovariectomized rat assessed as reduction of uterine weight at 10 ug, po qd for 7 days in presence of 17beta-estradiol (reference value: 268.7 +/- 10.3 mg); type: functional
# Mus musculus [7] = assay: Antiestrogenic activity in immature Cox mouse assessed as reduction of uterine wet weight at 30 ug, po qd for 3 days in presence of 0.3 ug of estrone; type: functional; summary of the method: as §2
# Rattus norvegicus [8] = assay: Antiuterotropic activity in ovariectomized rat assessed as reduction of uterine weight at 3 ug, po qd for 7 days in presence of 17beta-estradiol (reference value: 268.7 +/- 10.3 mg); type: functional
# Rattus norvegicus [9] = assay: Uterotropic activity in ovariectomized rat assessed as increase of uterine weight at 0.5 ug, po qd for 7 days; type: functional, Uterus; details: in the assay text read “0.5 mg” for “0.5 ug”
# Summary of the method: (§3)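 Ovariectomized adult rats, five per group, treated daily for 7 days, orally or subcutaneously, with the agent in 0.1 mL corn oil. The value is the mean uterine weight in mg of the treated group minus that of the control group (eight animals). Significance was tested by Student's t test (p < 0.05).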
# Mus musculus [10] = assay: Antiestrogenic activity in immature Cox mouse assessed as reduction of uterine wet weight at 1 ug, sc qd for 3 days; type: functional
# Rattus norvegicus [11] = assay: Postcoital antifertility activity in rat assessed as viable/resorbing fetuses at 5 ug, po qd for 11 days; type: functional, organism-based; summary of the method: as §1
# Rattus norvegicus [12] = assay: Postcoital antifertility activity in rat assessed as viable/resorbing fetuses at 5 ug, sc qd for 11 days; type: functional, organism-based; summary of the method: as §1
# Rattus norvegicus [13] = assay: Postcoital antifertility activity in rat assessed as viable/resorbing fetuses at 0.5 ug, sc qd for 11 days; type: functional, organism-based; summary of the method: as §1
# Rattus norvegicus [14] = assay: Antiuterotropic activity in ovariectomized rat assessed as reduction of uterine weight at 5 ug, po qd for 7 days in presence of 17beta-estradiol (reference value: 268.7 +/- 10.3 mg); type: functional
# Mus musculus [15] = assay: Antiestrogenic activity in immature Cox mouse assessed as reduction of uterine wet weight at 10 ug, sc qd for 3 days in presence of 0.3 ug of estrone; type: functional; summary of the method: as §2
# Mus musculus [16] = assay: Antiestrogenic activity in immature Cox mouse assessed as reduction of uterine wet weight at 100 ug, sc qd for 3 days in presence of 0.3 ug of estrone; type: functional; summary of the method: as §2
# Mus musculus [17] = assay: Antiestrogenic activity in immature Cox mouse assessed as reduction of uterine wet weight at 30 ug, sc qd for 3 days in presence of 0.3 ug of estrone; type: functional; summary of the method: as §2
# Rattus norvegicus [18] = assay: Uterotropic activity in ovariectomized rat assessed as increase of uterine weight at 1 ug, sc qd for 7 days; type: functional, Uterus; details: in the assay text read “1 mg” for “1 ug”; summary of the method: as §3
# Mus musculus [19] = assay: Antiestrogenic activity in immature Cox mouse assessed as reduction of uterine wet weight at 300 ug, po qd for 3 days in presence of 0.3 ug of estrone; type: functional; summary of the method: as §2
# Mus musculus [20] = assay: Antiestrogenic activity in immature Cox mouse assessed as reduction of uterine wet weight at 300 ug, sc qd for 3 days; type: functional
# Mus musculus [21] = assay: Antiestrogenic activity in immature Cox mouse assessed as reduction of uterine wet weight at 300 ug, sc qd for 3 days in presence of 0.3 ug of estrone; type: functional; summary of the method: as §2
# Mus musculus [22] = assay: Antiestrogenic activity in immature Cox mouse assessed as reduction of uterine wet weight at 10 ug, sc qd for 3 days; type: functional
# Mus musculus [23] = assay: Antiestrogenic activity in immature Cox mouse assessed as reduction of uterine wet weight at 1 ug, sc qd for 3 days in presence of 0.3 ug of estrone; type: functional; summary of the method: as §2
# Mus musculus [24] = assay: Antiestrogenic activity in immature Cox mouse assessed as reduction of uterine wet weight at 3 ug, sc qd for 3 days; type: functional
# Rattus norvegicus [25] = assay: Uterotropic activity in ovariectomized rat assessed as increase of uterine weight at 1 ug, po qd for 7 days; type: functional, Uterus; details: in the assay text read “1 mg” for “1 ug”; summary of the method: as §3
# Mus musculus [26] = assay: Antiestrogenic activity in immature Cox mouse assessed as reduction of uterine wet weight at 100 ug, sc qd for 3 days; type: functional
# Rattus norvegicus [27] = assay: Uterotropic activity in ovariectomized rat assessed as increase of uterine weight at 0.1 ug, po qd for 7 days; type: functional, Uterus; details: in the assay text read “0.1 mg” for “0.1 ug”; summary of the method: as §3
# Mus musculus [28] = assay: Antiestrogenic activity in immature Cox mouse assessed as reduction of uterine wet weight at 30 ug, sc qd for 3 days; type: functional
structure (smiles),measurement,setting,value
COc1ccc(C(=O)C2=C(c3ccc(OC)cc3)CCc3ccccc32)cc1,Activity,Rattus norvegicus [1],inactive
same,Activity,Rattus norvegicus [2]; in the assay text read “at 1 mg” for “at 1 ug”,inactive
COc1ccc(C(=O)C2C(c3ccc(OC)cc3)=CCc3ccccc32)cc1 (configuration not stated),Activity,Rattus norvegicus [1],inactive
same,Activity,Rattus norvegicus [2],inactive
COc1ccc(C2=C(C(=O)c3ccc(OCCN4CCCC4)cc3)c3ccccc3CC2)cc1.CS(=O)(=O)O [TRIOXIFENE MESYLATE],inhibition (INH),Mus musculus [3],12.7%
same,inhibition (INH),Mus musculus [4],49.2%
same,Activity,Rattus norvegicus [5],inactive
same,Activity,Rattus norvegicus [1],Active
same,Activity,Rattus norvegicus [6],200.9 mg
same,inhibition (INH),Mus musculus [7],31.1%
same,Activity,Rattus norvegicus [8],231.7 mg
same,Activity,Rattus norvegicus [9],54.9 mg
same,Activity,Mus musculus [10],8.6 mg
same,Activity,Rattus norvegicus [11],Active
same,Activity,Rattus norvegicus [2],Active
same,Activity,Rattus norvegicus [12],Active
same,Activity,Rattus norvegicus [13],inactive
same,Activity,Rattus norvegicus [14],222.3 mg
same,inhibition (INH),Mus musculus [15],22.8%
same,inhibition (INH),Mus musculus [16],53.5%
same,inhibition (INH),Mus musculus [17],25.9%
same,Activity,Rattus norvegicus [18],66.8 mg
same,inhibition (INH),Mus musculus [19],52.3%
same,Activity,Mus musculus [20],19.1 mg
same,inhibition (INH),Mus musculus [21],44.1%
same,Activity,Mus musculus [22],34 mg
same,inhibition (INH),Mus musculus [23],0%
same,Activity,Mus musculus [24],28.8 mg
same,Activity,Rattus norvegicus [25],58.7 mg
same,Activity,Mus musculus [26],24.2 mg
same,Activity,Rattus norvegicus [27],35 mg
same,Activity,Mus musculus [28],21.2 mg
